Variants at the floor of the assay were thinned out.
B1: tRNA (parent)
chain: GUUCCGUUGGCGUAAUGGUAACGCGUCUCCCUCCUAAGGAGAAGACUGCGGGUUCGAGUCCCGUACGGAACG

Variants of: B1
Test: yeast fitness relative to wild type (ratio to wild type); higher = fitter; tRNA-Arg(CCU), competitive growth, 37 C, YPD
Outline: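 Amplicons of the tRNA-Arg(CCU) gene were sequenced, 100-nucleotide paired-end, from the start population and from each end population of a pooled yeast competition. The competition, in six parallel replicates, lasted 24 hours in YPD at 37°C. Fitness relative to wild type was calculated from changes in genotype frequencies. Genotypes had to have ≥ 100 starting reads, and estimates < 0.5 were set to 0.5.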

Variant | yeast fitness
C5G G9C C30G C66U | ≤ 0.5
C5G C33A G41C A65C | ≤ 0.5
C5G C29U G39A | 0.671
C5G C29A U59A | ≤ 0.5
C5G C61G A65U | ≤ 0.5
C5G C29G A36U | ≤ 0.5
C5G G9C A42G C49U U54C | 0.533
C5G C30A A42C | ≤ 0.5
C5G C49G G50A A57C | ≤ 0.5
C5G C30U A42G | 0.57
C5G C29G C33A | ≤ 0.5
C5G C29U A43C U54G C60G C62U | ≤ 0.5
C5G C49U U59G | 0.579
C5G C30G G67C | 0.543
C5G C46U C49U | 0.944
C5G C55G A70U | ≤ 0.5
C5G C31U U32C U54G C55U C61U | ≤ 0.5
C5G G9A C31G | 0.767
C5G C31A C55U A65C A70U | ≤ 0.5
C5G C34A A37U G44A G51A C55A A57U | ≤ 0.5
C5G G9A A20G | 0.553
C5G C66G G68C | ≤ 0.5
C5G G9C A57U | ≤ 0.5
C5G C34G G38C G68C | ≤ 0.5

Variant | yeast fitness
C5G C29U C33U G39C | 0.724
C5G G10A C11G U16G C33G U47A C60A | ≤ 0.5
C5G C31U A36C G38A G56A A70U | ≤ 0.5
C5G C31U C49G C66U | ≤ 0.5
C5G G9C A20G A21C U59C | ≤ 0.5
C5G G10C C29A U32A C46G A57C | ≤ 0.5
C5G C60A A69C | 0.532
C5G C34G U47A C62A G63A | ≤ 0.5
C5G G10A C11G U16G | ≤ 0.5
C5G C55G U59C C60U G67U | ≤ 0.5
C5G C33U G56C | 0.575
C5G C29U C30A C66U | 0.645
C5G G6A G48A | ≤ 0.5
C5G C31G C46A G63C A65U | ≤ 0.5
C5G G6C C46A | ≤ 0.5
C5G C29A U32G | ≤ 0.5
C5G C61G | 0.63
C5G C61U | 0.736
C5G C61A | 0.651
C5G G9C | 0.696
C5G G10C A37U G38A | ≤ 0.5
C5G C49U C61G | 0.534
C5G C31G G52C U54A C62G | 0.5
C5G C29G A65G | 0.565

Variant | yeast fitness
C5G C31A G67C | 0.62
C5G C29G G52A G67A | ≤ 0.5
C5G C66U | 0.74
C5G C34A A37U G44A G51A C55A | 0.654
C5G C34U G44C U47G | ≤ 0.5
C5G G6C U54C G56C G58A | ≤ 0.5
C5G G10A A40G A70G | ≤ 0.5
C5G G6C G67A | ≤ 0.5
C5G G6A G25A | 0.675
C5G C55U C61A A65U | 0.669
C5G G10C U13G A37C | 0.508
C5G G9C A20U A21G C24G C27G A43G | ≤ 0.5
C5G G9C A42G U54C U59C | ≤ 0.5
C5G C49U G63C | ≤ 0.5
C5G C30G G52C | 0.519
C5G C30G G52A | 0.523
C5G G10C G52A A69U | ≤ 0.5
C5G C30A A36G C61A | 0.592
C5G G10C C22A U32C | ≤ 0.5
C5G G9A A65C | 0.596
C5G G9C C30G | ≤ 0.5
C5G G9C A42G U54C | 0.641
C5G G10A C11G U16G C33G C61A | ≤ 0.5
C5G G10A G52A A70G | 0.564

Variant | yeast fitness
C5G G9A C27G C61U | ≤ 0.5
C5G C46G C49U | 0.646
C5G G10C C30U G39C C55G | ≤ 0.5
C5G C62U C66G | 0.641
C5G G10C A15C C34U C55A | ≤ 0.5
C5G G10C G68U | ≤ 0.5
C5G G6C A37G G51C A57G | ≤ 0.5
C5G C61G A69C | 0.574
C5G G6A G23A | ≤ 0.5
C5G C30G G56A G58C C61G | ≤ 0.5
C5G G9C C33G A45G C55G G56C | ≤ 0.5
C5G C33G G67A | ≤ 0.5
C5G C46G A69U | 0.712
C5G C30U C34U A37U G68C | ≤ 0.5
C5G G6C C30G C33U A45U | ≤ 0.5
C5G C34G C62G | 0.59
C5G C60U C62G | 0.634
C5G C60A | 0.663
C5G C60G | 0.581
C5G G10A A20U C24U C34U A43U A69C | 0.667
C5G C31U C60U A69G | ≤ 0.5
C5G C30U | 0.799
C5G C31U A36C G38A U54A | ≤ 0.5
C5G C49U G58C | 0.622

Variant | yeast fitness
C5G C30U G44C | ≤ 0.5
C5G C34G C62A G63A | ≤ 0.5
C5G G9U A21C U54A A57G | ≤ 0.5
C5G G9C U28C C55U | ≤ 0.5
C5G C31U G58C C62A | ≤ 0.5
C5G G9C G56C | ≤ 0.5
C5G C60G A70C | 0.509
C5G G6C U26G C61U | 0.59
C5G C55U A65C A70U | ≤ 0.5
C5G G10A A20U U26C U35C C49A G56A U64A | ≤ 0.5
C5G C49U | 0.815
C5G C33A | 0.616
C5G C33U | 0.673
C5G C62G | 0.791
C5G C29U | 0.793
C5G C29G | 0.779
C5G G10A C29G | ≤ 0.5
C5G C30U C31G C61A A69U | ≤ 0.5
C5G G6A C29U C33G G38A G67U | ≤ 0.5
C5G C46U G51A U54G | 0.571
C5G C46U G68C | 0.596
C5G G10C G67A | ≤ 0.5
C5G C30G C66U | ≤ 0.5
C5G C34U C46A C62U | ≤ 0.5

Variant | yeast fitness
C5G C31U A36C G38A G50A | ≤ 0.5
C5G G10A G52A | 0.741
C5G G9A C11U A21U C22U A57C C60G | 0.535
C5G C29U A37G C66U | 0.536
C5G C61U A70G | 0.707
C5G G9C A21G | 0.531
C5G G10A C11G U16G C33G A65G | ≤ 0.5
C5G C55U G68C | 0.506
C5G G10C C31U A70G | ≤ 0.5
C5G C55U C61A | 0.605
C5G G10A C11G U16G C33G G58A A65G | ≤ 0.5
C5G C30A A36G U64C | ≤ 0.5
C5G G10A C11G U16G C33G U59C | ≤ 0.5
C5G C46G A65C | 0.668
C5G C55U G67A | 0.598
C5G C34G | 0.62
C5G C34U | 0.599
C5G C46U C66A | 0.524
C5G C61A G67A | 0.529
C5G G6A U53G A57C | ≤ 0.5
C5G G10C | 0.651
C5G G9C A14C | ≤ 0.5
C5G C29G C34U | ≤ 0.5
C5G C34U C55G A70G | ≤ 0.5

Variant | yeast fitness
C5G G6C C33A A40U A70C | ≤ 0.5
C5G C33G C55U | 0.875
C5G G9A A43G G48C A69C | ≤ 0.5
C5G C33A A57G | 0.59
C5G C61U A65U | 0.557
C5G C30U U32A C61G | ≤ 0.5
C5G C34U A70U | ≤ 0.5
C5G C46U | 0.88
C5G C46A | 0.917
C5G C33G C60G C66G | 0.584
C5G G6C U64C | 0.586
C5G C31U G63A | 0.683
C5G G10C G52A | ≤ 0.5
C5G C34U U35C | 0.545
C5G G6C C24U C46A | 0.559
C5G C31A A37C G48A G58C | 0.565
C5G C34G C66U | ≤ 0.5
C5G G9C G18A G25C A37C A43G | ≤ 0.5
C5G C29U A70C | 0.527
C5G G10C A43U C62A | ≤ 0.5
C5G C33U A57G | ≤ 0.5
C5G C49G G63A | 0.57
C5G C62U A69C | 0.708

Reference: the RNAGym collection of RNA variant scans (doi:10.1126/science.aae0568)
